For test [1], the system named is MCF7. The experiment in a line: Antiproliferation activity against human MCF7 cells assessed as inhibition of cell proliferation at 10 uM by MTT assay relative to control. It counts as functional. The method, boiled down:
(§1)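 Cells grown at 37°C in high-glucose DMEM with 10% FBS, 2 mM L-glutamine and 1% penicillin–streptomycin. Compounds, dissolved in DMSO, were added at 80% confluency, with DMSO-only and untreated wells as controls. MTT in PBS was then added for 2 h at 37°C. Formazan was dissolved in DMSO and read at 550 nm, with viability expressed relative to control cells set as 100%.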

The subject of test [2] is MCF7. The experiment in a line: Antiproliferation activity against human MCF7 cells assessed as inhibition of cell proliferation at 1 uM by MTT assay relative to control. Type of test: functional. A digest of the protocol:
as §1

Active and inactive are the calls of the source. No cut-off for these calls is given here.

`S=c1[nH]nc(Cn2c(-c3ccc(OCc4ccccc4)c(OCc4ccccc4)c3)nc3ccccc32)n1CCN1CCOCC1`: the inhibition (in general, how much of the control response was suppressed) in test [1] is “inactive”.
`C#Cc1cccc(Nc2ncnc3cc(OCCOC)c(OCCOC)cc23)c1` [ERLOTINIB]: in test [2], the inhibition at 1 µM was 60%.

The values above are taken from ChEMBL document CHEMBL4346713, “Design, synthesis and docking studies of benzimidazole derivatives as potential EGFR inhibitors” (2019).
